{"source": "paper PMC7815202", "about": "(ChemMedChem, 2020)", "key": {"[1]": {"target": "T1, bovine spleen ADA (Bos taurus, UniProt P56658)", "T1 sequence (P56658 1-363)": "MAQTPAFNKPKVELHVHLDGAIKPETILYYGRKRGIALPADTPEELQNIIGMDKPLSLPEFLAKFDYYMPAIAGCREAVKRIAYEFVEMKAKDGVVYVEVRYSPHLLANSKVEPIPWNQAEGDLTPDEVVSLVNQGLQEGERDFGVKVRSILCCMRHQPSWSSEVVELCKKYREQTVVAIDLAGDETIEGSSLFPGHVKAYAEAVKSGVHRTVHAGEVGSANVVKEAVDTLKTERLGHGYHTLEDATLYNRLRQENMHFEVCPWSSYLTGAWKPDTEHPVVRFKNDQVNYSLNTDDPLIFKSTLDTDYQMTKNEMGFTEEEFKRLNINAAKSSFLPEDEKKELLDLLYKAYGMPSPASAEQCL", "test": "Cuvette fluorescence assay of ADA", "format": "biochemical", "method_in_brief": "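Bovine spleen ADA, diluted to 1.15 U mL⁻¹ in 50 mM phosphate buffer pH 7.4 and kept on ice. Test compound (final 1–1000 µM, 0.1 µM for one analogue; DMSO stocks) and tzA (1 mM DMSO stock) were stirred 1 min in buffer in a quartz cuvette at 25.0 °C. ADA was then added. Emission at 410 nm (excitation 322 nm) was read every 10 s for 20 min.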"}, "[2]": {"test_system": "ADA", "details": "non-HTS assay format; ref 8e; cited from earlier work"}, "[3]": {"target": "ADA", "details": "ref Cristalli et al. 1a; cited from earlier work"}, "[4]": {"target": "T1, bovine spleen ADA", "test": "HTS plate-reader fluorescence assay of ADA", "format": "biochemical", "details": "200 μM, initial MBP library screen, relative to negative control"}, "[5]": {"details": "converted from IC50 by Cheng-Prusoff, three independent experiments"}, "[6]": {"details": "cuvette, 25 °C, three independent experiments"}}, "note": "Values joined by “and” are separate entries in the source; they are usually repeats but may differ in a detail not shown here. Equal values may be shown once. Read-outs that look alike come from different tables or passages of the source.", "data": [{"molecule": "C[C@H]1CN=C(c2ccccc2O)O1", "note": "[Compound 6, (S)-2-(5-Methyl-4,5-dihydrooxazol-2-yl)phenol]", "values": [{"measurement": "IC50", "setting": "[1]", "result": "194 ± 4", "unit": "µM"}, {"measurement": "Ki", "setting": "[1]", "result": "161 ± 3", "unit": "µM"}]}, {"molecule": "erythro-9-(2-hydroxy-3-nonyl) adenine [EHNA]", "values": [{"measurement": "IC50", "setting": "[2]", "result": "0.023 ± 0.004", "unit": "µM"}, {"measurement": "Ki", "setting": "[2]", "result": "0.019 ± 0.004", "unit": "µM"}, {"measurement": "Ki", "setting": "[3]", "result": "~0.005", "unit": "µM"}]}, {"molecule": "Oc1ccccc1-c1ncco1", "note": "[Compound 4, 2-oxazolyl phenol]", "values": [{"measurement": "Ki", "setting": "[1]; [5]", "result": "215 ± 12", "unit": "µM"}, {"measurement": "IC50", "setting": "[1]; [6]", "result": "260 ± 14", "unit": "µM"}, {"measurement": "percent inhibition of ADA", "setting": "[4]", "result": 61, "unit": "%"}]}, {"molecule": "C[C@@H]1CN=C(c2ccccc2O)O1", "note": "[Compound 7, (R)-2-(5-Methyl-4,5-dihydrooxazol-2-yl)phenol]", "values": [{"measurement": "IC50", "setting": "[1]", "result": "188 ± 10", "unit": "µM"}, {"measurement": "Ki", "setting": "[1]", "result": "156 ± 8", "unit": "µM"}]}, {"molecule": "Oc1ccccc1-c1ncc[nH]1", "note": "[Compound 3, 2-imidazolyl phenol]", "values": [{"measurement": "Ki", "setting": "[1]; [5]", "result": "77 ± 14", "unit": "µM"}, {"measurement": "IC50", "setting": "[1]; [6]", "result": "93 ± 17", "unit": "µM"}, {"measurement": "percent inhibition of ADA", "setting": "[4]", "result": "~ 83% and 83%"}]}]}
